CHOP UPR activ: apoptotic UPR (CHOP) activation. CHO-CHOP luciferase reporter, luminescence; percent of tunicamycin response over DMSO baseline. activation, % at 10 µM. 330,000 compounds, 0.34% hits. AID 449763;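 active means at 10 µM dose, activation of 40% or more, normalized to positive control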;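 further: 100% = tunicamycin at 10 µg/mL and 0% = DMSO alone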
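System: CHO-CHOP luciferase reporter cell line; amount: 500 cells/well; buffer or medium: F12 medium containing 10% fetal bovine serum; incubation: 6 h compound exposure at 37 °C after overnight seeding; measured by: luciferase luminescence after 10 min with Steady-Glo reagent; evaluation: % reporter activation, DMSO baseline versus tunicamycin full activation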
UPR XBP1 act: activators of adaptive arm of unfolded protein response (XBP1). CHO-XBP1 luciferase reporter, IRE1-XBP1 UPR activation, luminescence; percent of tunicamycin response, DMSO as zero. activation, % at 20 µM. 330,000 compounds, 0.33% hits. AID 463104;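 active means versus positive control, 20 µM dose yields 30% or more activation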;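 further: 100% = tunicamycin at 10 µg/mL and 0% = DMSO only wells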
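Signal: luciferase luminescence; Assay system: CHO-XBP1 luciferase reporter cells; Amount: one thousand reporter cells per well; Dosing: 20 µM single concentration, DMSO 1%; Benchmarks: high control tunicamycin 10 µg/mL final, low control DMSO vehicle only; Schedule: 6 h compound exposure at 37 °C, 5% CO2; Evaluation: percent activation relative to tunicamycin reference.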
MPTP block: inhibitors of mitochondrial permeability transition pore. isolated mouse mitochondria, Ca2+ swelling absorbance, 30 min. inhibition, % at 10 µM. 360,000 compounds, 1.4% hits;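 active means inhibition of 50% or more, scaled per plate between neutral and stimulator controls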;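 further: 0% = DMSO wells given calcium and 100% = 1 mM EGTA wells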
CHOP inhibitor: CHOP inhibition in unfolded protein response; inhibition, % at 10 µM; CHO-K1 CHOP-promoter luciferase, tunicamycin-induced, 15-18 h; 220,000 compounds, 3.8% hits; AID 2732;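 active means compounds that reduced the stress-induced luciferase reporter signal by more than about 70% of percent inhibition, limit read from the data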;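 further: 0% = tunicamycin plus vehicle and 100% = wells without tunicamycin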
NR3A LBD binder: NR3A (human) ligand-binding domain modulation | Tm shift relative to glycine control, % at 25 µM | 340,000 compounds, 2.5% hits | NR3A LBD differential scanning fluorimetry, Tm shift; 0% = protein alone, 100% = glycine-bound protein;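 active means melting temperature shift of at least 10% of the positive control shift, at one fixed dose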
aDG glyco up: alpha-DG glycosylation activation | Pro5-aDG cells, alpha-DG glycosylation AlphaScreen (IIH6); 0% Pro5, 100% B10-LARGE cell signal | activation, % at 10 µM | 360,000 compounds, 0.22% hits | AID 624168;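 active means activation of at least 8% versus controls, or a plate z-score of at least 8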;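 further: Pro5 are CHO cells carrying HIG-tagged alpha-DG that lacks glycosylation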
Starred values were filed as active, the others as inactive; x = no result given. Rows were chosen to be rich in hits. Some 5.6% of all compounds tested hit in one or more screens of this group.

SMILES	CHOP UPR activ	UPR XBP1 act	MPTP block	CHOP inhibitor	NR3A LBD binder	aDG glyco up
CCNC(=O)C1CCCN(C(=O)c2ccc(C#N)cc2)CC1 (centres undefined)	x	x	-1.5	x	x	-0.3
O=C(COc1ccc(S(=O)(=O)NC2CCCCC2)cc1)N1CCN(c2cccc(Cl)c2)CC1	4.6	0.4	-2.7	78.7*	-1.3	3.3
C[C@@]12C(=O)OC(=O)[C@]1(C)C1CCC2O1	101.1*	-0.6	-0.9	x	0.6	0.1
Cc1sc(/C=C2\C(=O)ON=C2c2ccccc2)cc1Br	-0.3	-1.8	x	88.3*	x	x
COc1ccc(N=Cc2oc3ccc4ccccc4c3c2O)cc1	3.5	1.8	0.3	-25.2	14.9*	0.1
CCC(CC)CN1C(N(C)C)=NC[C@@H]1CC(C)C	0.9	2.5	-0.1	x	-0.5	0.1
Cc1ccc(C(=O)N2[C@@H]3CN(C)C(=O)[C@@]2(Cc2ccccc2)[C@H]2C(=O)N(Cc4ccccc4)C(=O)[C@@H]32)cc1	x	x	-0.3	x	16.8*	0.2
O=C(Nc1ccc(-c2nc3ccccc3s2)c(O)c1)C1=COCCO1	3.4	7.8	-1.9	71.6*	36.5*	0.2
COc1cccc(/C=N/n2c(C3CCCCC3)n[nH]c2=S)c1	-1.0	-1.5	-0.5	x	0.2	0.1
CCO[C@H]1OC(C(=O)N2CCOCC2)=C[C@@H](c2ccc(Br)cc2)[C@@H]1CCCO	2.3	-2.9	-1.6	10.3	-0.3	0.1
COc1ccc(-n2cc(-c3ccccc3)c3c(N4CCOCC4)ncnc32)cc1	-2.1	7.7	0.4	81.2*	0.1	-0.1
O=C(CN1C(=O)S/C(=C\c2cc(Cl)c(O)c(Cl)c2)C1=O)Nc1ccccc1	x	x	2.9	x	11.7*	0.0
Cc1ccc(-n2nc3c(n2)/C(=N/O)CC/C3=N\O)cc1	0.5	7.3	0.2	10.8	1.4	-0.2
COc1ccc(C=NNC(=O)c2cc(C)oc2C)cc1O	2.8	3.4	0.3	x	1.9	-0.1
Cn1c(CC(=O)Nc2ccccc2C(F)(F)F)c(Sc2ccccc2)c2ccccc21	-1.7	-2.8	2.3	76.1*	-1.8	0.1
CCOC(=O)/C(=C\c1ccc(N2CCC(c3ccccc3)=N2)cc1)C(C)=O	x	x	-0.1	x	-8.7	0.9
Cc1cc(C)n(Cc2ccc(NC(=O)c3ccc(COc4ccccc4Br)cc3)cc2)n1	3.6	1.8	-0.2	42.9	10.2*	1.4
O=C(Nc1ccccc1)Nc1ccc(NC(=O)c2ccccc2O)cc1	2.4	-1.2	1.0	x	42.0*	0.1
CCCOc1ccccc1Cn1c(=O)oc2ccc(C)cc21	-1.3	-3.4	-0.7	80.8*	1.2	0.1
CC(/C=N/NC(=O)c1cc(-c2ccc(C)o2)[nH]n1)=C\c1ccccc1	-2.4	-1.2	5.7	93.5*	22.3*	0.7
Nc1nonc1-n1nnc(C(=O)N/N=C/c2cccc(Cl)c2)c1-c1cccs1	2.1	-2.6	-1.0	x	27.1*	-0.1
O=C(Nc1ccc(NC(=O)c2cc3ccccc3o2)cc1)c1ccc2c(c1)OCCO2	-2.3	0.5	0.1	72.4*	21.4*	-0.9
Cc1cc(NC(=O)COc2ccc(F)c(Cl)c2)no1	3.4	0.1	0.7	x	-0.4	0.1
O=C(CCCOC(=O)c1cccnc1Cl)c1ccc(Br)cc1	0.2	-2.6	-0.4	x	3.0	0.5
O=C(N/N=C\c1ccc(F)cc1)c1csnn1	0.1	-1.3	-4.2	-32.7	12.2*	0.0
SMILES	CHOP UPR activ	UPR XBP1 act	MPTP block	CHOP inhibitor	NR3A LBD binder	aDG glyco up
COc1ccccc1C(=O)Nc1ccc(C(=O)/C=C/c2cccs2)cc1	3.1	1.0	3.5	27.5	11.2*	0.1
CN(C)C(/C=C/Nc1ccc([N+](=O)[O-])cc1)=C(C#N)C#N	3.4	-1.0	0.1	2.3	17.9*	-0.1
O=C(Nc1cccc(S(=O)(=O)N2CCCCC2)c1)C1CC(=O)N(c2ccc3c(c2)OCCO3)C1 (centres undefined)	1.6	-5.0	-1.3	x	-5.3	-0.1
Cn1c(-c2ccsc2)c(-c2cccs2)c2cc(-c3ccc4cc[nH]c4c3)ccc21	4.2	-4.3	-1.4	x	10.5*	2.0
COCc1ccc(C(=O)N(C)C2CCCN(Cc3ccccc3F)C2)o1 (centres undefined)	3.7	-6.1	0.7	x	0.4	-0.2
CNC(C)C(=O)NC(C(=O)NC(C)C(=O)Nc1cccc2ccccc12)C(C)C (centres undefined)	x	x	-2.8	x	x	2.5

Screening results from PubChem.
